Test results published in ChEMBL document CHEMBL4257575, “Discovery of Novel Flavonoid Dimers To Reverse Multidrug Resistance Protein 1 (MRP1, ABCC1) Mediated Drug Resistance in Cancers Using a High Throughput Platform with "Click Chemistry"” (J Med Chem, 2018).

biological target: Multidrug resistance-associated protein 1 (Homo sapiens, UniProt P33527); test: Inhibition of MRP1 in human 2008/MRP1 cells assessed as potentiation of doxorubicin-induced cytotoxicity by measuring cell survival at 2 uM after 5 days by MTS assay relative to control; type: cell-based; details: 120 h
How it was run: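 2008/MRP1 cells (retroviral human MRP1 transfectant; RPMI 1640, 10% FBS) at 4,000 per well, with 100 nM doxorubicin plus crude, unpurified click products in DMSO: 2 µM in the primary screen, 1 µM in the secondary. Incubated 5 days at 37 °C. MTS/PMS added for 2 h at 37 °C, absorbance read at 490 nm. % survival is relative to wells without DOX or product. Run in triplicate, at least three experiments.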

Sequence of Multidrug resistance-associated protein 1 (P33527 whole entry): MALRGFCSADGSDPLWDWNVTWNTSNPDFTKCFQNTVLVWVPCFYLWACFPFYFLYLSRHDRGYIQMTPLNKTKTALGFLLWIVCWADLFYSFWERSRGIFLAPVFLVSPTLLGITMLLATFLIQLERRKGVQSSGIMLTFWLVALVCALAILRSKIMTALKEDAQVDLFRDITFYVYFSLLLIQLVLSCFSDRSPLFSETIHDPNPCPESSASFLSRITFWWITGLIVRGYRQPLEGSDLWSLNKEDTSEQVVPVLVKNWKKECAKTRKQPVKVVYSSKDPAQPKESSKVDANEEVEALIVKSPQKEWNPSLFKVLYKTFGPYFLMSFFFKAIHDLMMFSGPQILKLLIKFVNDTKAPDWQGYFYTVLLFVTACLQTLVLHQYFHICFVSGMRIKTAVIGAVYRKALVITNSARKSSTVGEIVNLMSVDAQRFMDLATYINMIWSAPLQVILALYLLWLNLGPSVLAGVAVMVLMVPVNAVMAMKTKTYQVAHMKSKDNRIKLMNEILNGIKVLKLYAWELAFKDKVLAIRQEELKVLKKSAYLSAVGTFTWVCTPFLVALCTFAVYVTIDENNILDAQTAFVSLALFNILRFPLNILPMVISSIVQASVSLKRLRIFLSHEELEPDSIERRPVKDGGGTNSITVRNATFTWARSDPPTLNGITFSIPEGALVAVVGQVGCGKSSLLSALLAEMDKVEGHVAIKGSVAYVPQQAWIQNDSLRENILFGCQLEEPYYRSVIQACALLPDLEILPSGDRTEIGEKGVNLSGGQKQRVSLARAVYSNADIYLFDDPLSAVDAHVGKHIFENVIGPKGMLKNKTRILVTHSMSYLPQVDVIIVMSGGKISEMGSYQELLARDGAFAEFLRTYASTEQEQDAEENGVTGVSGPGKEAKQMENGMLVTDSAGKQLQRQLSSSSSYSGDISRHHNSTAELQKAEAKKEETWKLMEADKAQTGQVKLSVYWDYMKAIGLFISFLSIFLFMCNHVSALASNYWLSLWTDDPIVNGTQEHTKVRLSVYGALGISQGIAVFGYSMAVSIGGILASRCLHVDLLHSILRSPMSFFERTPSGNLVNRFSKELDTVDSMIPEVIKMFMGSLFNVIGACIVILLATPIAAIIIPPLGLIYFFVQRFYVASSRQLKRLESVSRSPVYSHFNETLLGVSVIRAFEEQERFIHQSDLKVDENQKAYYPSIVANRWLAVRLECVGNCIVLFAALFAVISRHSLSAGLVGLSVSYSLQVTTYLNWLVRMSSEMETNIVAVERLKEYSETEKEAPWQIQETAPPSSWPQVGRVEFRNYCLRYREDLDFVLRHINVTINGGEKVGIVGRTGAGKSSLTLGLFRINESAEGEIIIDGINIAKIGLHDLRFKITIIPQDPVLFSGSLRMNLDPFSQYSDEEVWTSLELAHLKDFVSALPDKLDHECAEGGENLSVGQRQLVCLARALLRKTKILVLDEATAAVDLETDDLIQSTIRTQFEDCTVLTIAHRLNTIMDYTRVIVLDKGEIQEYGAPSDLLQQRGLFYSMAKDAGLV

Point of comparison: `O=c1cc(-c2ccc(OCCOCCn3cc(CNc4ccccc4)nn3)cc2)oc2ccccc12`, Survival 90%. Against it:
- O=c1cc(-c2ccccc2)oc2cc(OCCOCCn3cc(COCCOc4ccc5c(=O)cc(-c6ccccc6)oc5c4)nn3)ccc12 — lower, 60%
- O=c1cc(-c2ccc(OCCCc3cn(CCOCCOc4ccc(-c5oc6ccccc6c(=O)c5OCc5ccccc5)cc4)nn3)cc2)oc2cc(F)ccc12 — lower, 60%
- Cc1ccc(C(=O)/C=C/c2ccc(OCCCCc3cn(CCOCCOc4ccc(-c5cc(=O)c6cc(F)ccc6o5)cc4)nn3)cc2)c(O)c1 — lower, 71%
- O=c1cc(-c2ccc(OCCOCCOCCn3cc(CN(Cc4cn(CCOCCOCCOc5ccc(-c6cc(=O)c7cc(F)ccc7o6)cc5)nn4)Cc4cn(CCOCCOCCOc5ccc(-c6cc(=O)c7cc(F)ccc7o6)cc5)nn4)nn3)cc2)oc2ccc(F)cc12 — lower, 77%
- Cc1ccc2oc(-c3ccc(OCCOCCOCCn4cc(-c5cccc(-c6cn(CCOCCOCCOc7ccc(-c8cc(=O)c9cc(C)ccc9o8)cc7)nn6)c5)nn4)cc3)cc(=O)c2c1 — lower, 77%
- O=c1cc(-c2ccccc2)oc2cc(OCCOCCn3cc(CN4CCN(Cc5cn(CCOCCOc6ccc7oc(-c8ccccc8)cc(=O)c7c6)nn5)CC4)nn3)ccc12 — higher, 99%
- Cc1ccc2oc(-c3ccc(OCCOCCOCCn4cc(COCCOc5ccc6c(=O)cc(-c7ccccc7)oc6c5)nn4)cc3)cc(=O)c2c1 — lower, 54%
- O=c1cc(-c2ccc(OCCOCCOCCn3cc(CNc4ccccc4)nn3)cc2)oc2ccc(F)cc12 — the same, 90%
- O=c1cc(-c2ccccc2)oc2cc(OCCn3cc(-c4ccc(-c5cn(CCOc6ccc7occ(-c8ccccc8)c(=O)c7c6)nn5)cc4)nn3)ccc12 — lower, 87%
- [N-]=[N+]=NCCOCCOc1ccc(-c2cc(=O)c3cc(F)ccc3o2)cc1 — the same, 90%
- COc1cccc(COc2c(-c3ccc(OCCOCCn4cc(-c5ccc(-c6cn(CCOCCOc7ccc(-c8oc9ccccc9c(=O)c8OCc8cccc(OC)c8)cc7)nn6)cc5)nn4)cc3)oc3ccccc3c2=O)c1 — lower, 88%
- Cc1ccc2oc(-c3ccc(OCCOCCOCCn4cc(CN5CCN(Cc6cn(CCOCCOCCOc7ccc(-c8cc(=O)c9cc(C)ccc9o8)cc7)nn6)CC5)nn4)cc3)cc(=O)c2c1 — higher, 103%
- O=c1cc(-c2ccccc2)oc2cc(OCCOCCOCCn3cc(COCCOc4ccc5c(=O)cc(-c6ccccc6)oc5c4)nn3)ccc12 — lower, 60%
- O=c1cc(-c2ccc(OCCOCCOCCn3cc(CNc4ccccc4)nn3)cc2)oc2ccccc12 — lower, 88%
- CCc1ccc(O)c(C(=O)/C=C/c2ccc(OCCCCc3cn(CCOCCOCCOc4ccc(-c5cc(=O)c6cc(F)ccc6o5)cc4)nn3)cc2)c1 — lower, 67%
- O=Cc1ccc(OCCCCc2cn(CCOCCOCCOc3ccc(-c4cc(=O)c5ccccc5o4)cc3)nn2)cc1 — lower, 70%
- COc1cccc(COc2c(-c3ccc(OCCOCCn4cc(CCCOc5ccc(-c6cc(=O)c7ccccc7o6)cc5)nn4)cc3)oc3ccccc3c2=O)c1 — lower, 68%
- C#CCCCCOc1ccc(-c2oc3ccccc3c(=O)c2OCc2cccc(OC)c2)cc1 — lower, 71%
- O=Cc1ccc(OCCCCc2cn(CCOCCOc3ccc(-c4oc5ccccc5c(=O)c4OCc4ccccc4)cc3)nn2)cc1 — lower, 59%
- O=c1cc(-c2ccccc2)oc2c(OCCn3cc(CNc4ccccc4)nn3)cccc12 — lower, 85%
- C#CCN(CCOc1ccc2c(=O)cc(-c3ccccc3)oc2c1)Cc1ccccc1 — lower, 86%
- COCOc1cc(OCc2ccccc2)c2c(=O)cc(-c3ccc(OCCCc4cn(CCOCCOc5ccc6c(=O)cc(-c7ccccc7)oc6c5)nn4)cc3)oc2c1 — lower, 54%
- CN(CCN(C)Cc1cn(CCOc2ccc3occ(-c4ccccc4)c(=O)c3c2)nn1)Cc1cn(CCOc2ccc3c(=O)cc(-c4ccccc4)oc3c2)nn1 — the same, 90%
- O=C1c2ccccc2C(=O)N1CCc1cn(CCOCCOc2ccc3c(=O)cc(-c4ccccc4)oc3c2)nn1 — lower, 51%
- C#CCN(CC#C)Cc1ccccc1 — lower, 81%
- Cc1ccc(O)c(C(=O)/C=C/c2ccc(OCCCCc3cn(CCOCCOc4ccc5c(=O)cc(-c6ccccc6)oc5c4)nn3)cc2)c1 — lower, 73%
- O=c1[nH]c(-c2ccc(OCCCc3cn(CCOCCOCCOc4ccc(-c5cc(=O)c6cc(F)ccc6o5)cc4)nn3)cc2)nc2ccccc12 — lower, 51%
- C#CCCCCOc1ccc(-c2cc(=O)c3cc(C)ccc3o2)cc1 — lower, 88%
- COc1cccc(COc2c(-c3ccc(OCCOCCn4cc(CN(Cc5ccccc5)Cc5cn(CCOCCOc6ccc(-c7oc8ccccc8c(=O)c7OCc7cccc(OC)c7)cc6)nn5)nn4)cc3)oc3ccccc3c2=O)c1 — lower, 80%
- CCc1ccc(O)c(C(=O)/C=C/c2ccc(OCCCCc3cn(CCOCCOCCOc4ccc(-c5cc(=O)c6ccccc6o5)cc4)nn3)cc2)c1 — lower, 60%
- COc1cccc(COc2c(-c3ccc(OCCCCc4cn(CCOc5cccc6c(=O)cc(-c7ccccc7)oc56)nn4)cc3)oc3ccccc3c2=O)c1 — lower, 51%
- C#CCN1CCN(CC#C)CC1 — lower, 81%
- Cc1ccc(C(=O)/C=C/c2ccc(OCCCCc3cn(CCOc4cccc5c(=O)cc(-c6ccccc6)oc45)nn3)cc2)c(O)c1 — lower, 75%
- CN(CCN(C)Cc1cn(CCOCCOCCOc2ccc3c(=O)cc(-c4ccccc4)oc3c2)nn1)Cc1cn(CCOCCOCCOc2ccc3c(=O)cc(-c4ccccc4)oc3c2)nn1 — lower, 88%
- O=c1cc(-c2ccc(OCCCc3cn(CCOc4cccc5c(=O)cc(-c6ccccc6)oc45)nn3)cc2)oc2ccc(F)cc12 — lower, 89%
- O=c1c(OCc2ccccc2)c(-c2ccc(OCCOCCn3cc(CNc4ccccc4)nn3)cc2)oc2ccccc12 — higher, 91%
- COCOc1cc(OCc2ccccc2)c2c(=O)cc(-c3ccc(OCCCc4cn(CCOCCOCCOc5ccc(-c6cc(=O)c7cc(F)ccc7o6)cc5)nn4)cc3)oc2c1 — lower, 58%
- C#CCCCCOc1ccc(/C=C/C(=O)c2cc(C)ccc2O)cc1 — higher, 100%
- Cc1ccc(O)c(C(=O)/C=C/c2ccc(OCCCCc3cn(CCOCCOc4ccc(-c5cc(=O)c6ccccc6o5)cc4)nn3)cc2)c1 — lower, 60%
- CCc1ccc(O)c(C(=O)/C=C/c2ccc(OCCCCc3cn(CCOCCOc4cccc(-c5oc6ccccc6c(=O)c5OCc5ccccc5)c4)nn3)cc2)c1 — lower, 85%
- O=Cc1ccc(OCCCCc2cn(CCOc3cccc4c(=O)cc(-c5ccccc5)oc34)nn2)cc1 — lower, 83%
- O=c1cc(-c2ccc(OCCCc3cn(CCOc4cccc5c(=O)cc(-c6ccccc6)oc45)nn3)cc2)oc2cc(F)ccc12 — lower, 77%
- O=c1cc(-c2ccccc2)oc2cc(OCCn3cc(CN(Cc4ccccc4)Cc4cn(CCOc5ccc6occ(-c7ccccc7)c(=O)c6c5)nn4)nn3)ccc12 — higher, 96%
- Cc1ccc2oc(-c3ccc(OCCOCCOCCn4cc(CCCCOc5ccc(C=O)cc5)nn4)cc3)cc(=O)c2c1 — lower, 72%
- O=c1[nH]c(-c2ccc(OCCCc3cn(CCOCCOc4ccc(-c5cc(=O)c6ccccc6o5)cc4)nn3)cc2)nc2ccccc12 — lower, 58%
- CCc1ccc(O)c(C(=O)/C=C/c2ccc(OCCCCc3cn(CCOCCOc4ccc5c(=O)cc(-c6ccccc6)oc5c4)nn3)cc2)c1 — lower, 68%
- O=c1cc(-c2ccc(OCCOCCOCCn3cc(CCCOc4ccc(-c5cc(=O)c6cc(F)ccc6o5)cc4)nn3)cc2)oc2ccccc12 — lower, 79%
- CN(CCN(C)Cc1cn(CCOCCOc2ccc3oc(-c4ccccc4)cc(=O)c3c2)nn1)Cc1cn(CCOCCOc2ccc3c(=O)cc(-c4ccccc4)oc3c2)nn1 — higher, 99%
